Test results published in ChEMBL document CHEMBL4385624, “l-Type amino acid transporter 1 activity of 1,2,3-triazolyl analogs of l-histidine and l-tryptophan” (Bioorg Med Chem Lett, 2019).

How the values were obtained:
Format in all cases: cell-based
[1] = biological target: T1, Large neutral amino acids transporter small subunit 1 (Homo sapiens, UniProt Q01650); assay: Trans-stimulation of human LAT1 expressed in TREx HEK293 cells assessed as induction of [3H]-gabapentin efflux at 200 uM after 3 mins by scintillation counting analysis
Method in brief: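 HEK cells with inducible hLAT1 were preloaded with [³H]-gabapentin, then exposed to test compound at 200 μM. Efflux rate (fmol/min) was calculated 3 min after compound addition. Data from at least triplicate wells in 24-well poly-D plates.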

[2] = biological target: T1, Large neutral amino acids transporter small subunit 1; assay: Trans-stimulation of human LAT1 expressed in TREx HEK293 cells assessed as induction of [3H]-gabapentin efflux at 200 uM after 3 mins by scintillation counting analysis relative to L-phenylalanine
Method in brief: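 [³H]-gabapentin-preloaded HEK-hLAT1 cells (inducible) were treated with compound at 200 μM. Efflux rate was taken at 3 min and expressed as % of the rate induced by L-phenylalanine, averaged over seven experiments. At least triplicate, 24-well poly-D plates.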

[3] = biological target: T1, Large neutral amino acids transporter small subunit 1; assay: Cis-inhibition of human LAT1 expressed in TREx HEK293 cells at 200 uM assessed as inhibition of [3H]-gabapentin uptake preincubated for 3 mins at 37 degC followed by washing with choline buffer and measured after 3 hrs by scintillation counting analysis relative to BCH
[4] = biological target: T1, Large neutral amino acids transporter small subunit 1; assay: Cis-inhibition of human LAT1 expressed in TREx HEK293 cells assessed as inhibition of [3H]-gabapentin uptake preincubated for 3 mins at 37 degC followed by washing with choline buffer and measured after 3 hrs by scintillation counting analysis
Method in brief: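 Inducible hLAT1 HEK cells in 24-well poly-D plates, pH 7.4. Cells were exposed to [³H]-gabapentin (6 nM) plus test compound at 0.1–500 μM. […] Run at least in triplicate.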

T1 sequence (Q01650 whole entry): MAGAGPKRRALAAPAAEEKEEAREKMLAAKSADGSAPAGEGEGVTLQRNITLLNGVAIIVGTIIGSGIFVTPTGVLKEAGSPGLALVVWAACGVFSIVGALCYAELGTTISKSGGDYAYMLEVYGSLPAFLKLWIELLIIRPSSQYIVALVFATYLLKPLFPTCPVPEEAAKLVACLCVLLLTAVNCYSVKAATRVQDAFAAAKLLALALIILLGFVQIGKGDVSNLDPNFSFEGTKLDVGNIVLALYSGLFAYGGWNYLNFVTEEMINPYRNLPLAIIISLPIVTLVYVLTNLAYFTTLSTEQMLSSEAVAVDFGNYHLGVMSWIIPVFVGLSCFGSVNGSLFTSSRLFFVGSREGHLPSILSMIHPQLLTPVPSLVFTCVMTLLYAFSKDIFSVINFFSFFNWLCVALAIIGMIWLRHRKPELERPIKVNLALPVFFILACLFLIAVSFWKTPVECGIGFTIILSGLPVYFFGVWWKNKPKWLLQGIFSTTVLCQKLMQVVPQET

Structure (SMILES) | Activity [1] | Activity [2] | inhibition [3] | IC50 [4]
N[C@@H](Cc1ccccc1)C(=O)O | 2.7 fmol/min |  |  | 
N[C@@H](Cc1cn(Cc2ccccc2)nn1)C(=O)O |  | 43% |  | 
N[C@@H](Cn1ccnn1)C(=O)O |  | 82% | 58% | 160 µM
N[C@@H](Cn1cc(-c2ccccc2)nn1)C(=O)O |  | 37% | 13% | > 1000 µM
Cn1cc(C[C@H](N)C(=O)O)nn1 |  | 63% | 20% | > 1000 µM
Cc1cn(C[C@H](N)C(=O)O)nn1 |  | 70% | 38% | 440 µM
N[C@@H](Cc1c[nH]cn1)C(=O)O [HISTIDINE] |  |  |  | 110 µM
N[C@@H](Cn1nnc2ccccc21)C(=O)O |  | 100% | 59% | 340 µM
N[C@@H](Cn1cc(Cc2ccccc2)nn1)C(=O)O |  | 49% | -6% | 
N[C@@H](Cn1cc(CO)nn1)C(=O)O |  | 57% | 14% | > 1000 µM
